# Rows were chosen to be rich in hits. Some 2.9% of all compounds tested hit in one or more screens of this group.
# Runt-CBFb FRET: inhibitors of human RUNX1 Runt domain binding to CBFb | inhibition, % at 20 µM | actives 0.46% (n = 220,000) | AID 1496 | Cerulean-Runt/Venus-CBFb FRET ratio 530/480, 1 h;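 active = inhibition over about 50% at 20 µM in the single-dose screen, limit read from the data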;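 also: 0% = DMSO wells and 100% = excess unlabeled CBFb competitor control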
# Target sequence (Q01196 whole entry, looked up, the tested form may be a part): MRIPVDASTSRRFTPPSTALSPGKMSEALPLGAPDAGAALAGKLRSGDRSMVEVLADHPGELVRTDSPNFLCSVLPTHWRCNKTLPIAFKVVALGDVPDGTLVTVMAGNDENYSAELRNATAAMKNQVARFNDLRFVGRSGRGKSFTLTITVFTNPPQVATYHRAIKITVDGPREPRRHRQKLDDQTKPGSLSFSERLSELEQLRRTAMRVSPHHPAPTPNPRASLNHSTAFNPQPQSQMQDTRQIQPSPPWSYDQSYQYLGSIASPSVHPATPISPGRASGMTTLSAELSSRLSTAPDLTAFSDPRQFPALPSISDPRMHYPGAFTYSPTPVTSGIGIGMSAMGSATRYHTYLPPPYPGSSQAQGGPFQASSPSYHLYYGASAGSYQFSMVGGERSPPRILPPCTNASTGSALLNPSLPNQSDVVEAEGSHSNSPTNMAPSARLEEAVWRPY
# Target sequence (Q13951 whole entry, looked up, the tested form may be a part): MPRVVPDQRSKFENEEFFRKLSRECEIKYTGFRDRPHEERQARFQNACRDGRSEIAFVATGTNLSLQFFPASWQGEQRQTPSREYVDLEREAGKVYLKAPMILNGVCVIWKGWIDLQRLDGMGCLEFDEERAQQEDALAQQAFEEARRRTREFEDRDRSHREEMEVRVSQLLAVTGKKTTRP
#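 Doses: 20 µM compound in 1% DMSO | Material: Cerulean-labeled Runt domain protein | Amount: Each fluorescent fusion protein 100 nM | Schedule: Two 1 h room-temperature incubations shielded from light | Measured by: FRET fluorescence | Evaluation: Loss of energy transfer signal | Controls: Unlabeled CBFb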
# RanGTP-Imp inh: disruptors of Ran-importin-beta complex formation – biochemical, FRET, CFP-Ran, YFP-importin-beta, homogeneous, primary screen; cell-free CFP-Ran/YFP-importin-beta FRET ratio; inhibition, % (test concentration not listed); actives 1.1% (n = 300,000);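 active = more than half of the replicate wells show a fall in the fluorescence ratio signal beyond about 16%, limit read from the data, passing the limit was not always enough; inconclusive = exactly half of the replicate wells pass the set limit; inactive = fewer than half of replicates pass the limit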;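 also: 0% = DMSO wells and 100% = Ran loaded with GDP instead of GTP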
# KLK7 zymogen act: activates the human kallikrein-7 zymogen. P49862. purified proKLK7, EDANS-DABCYL substrate fluorescence; 100% is mature enzyme control, 0% vehicle. activation, % at 7 µM. actives 0.9% (n = 370,000). AID 652039;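 active = activation above the mean of all tested compounds plus 3 SD, computed per campaign excluding outliers beyond control limits, cut at about 13% in these data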
# AI-2 QS modul: modulates the Vibrio harveyi AI-2 quorum sensing system | Vibrio harveyi JMH597 AI-2 luminescence/OD600 ratio, 9 h; active compounds read low; strain lacks LuxN and CqsS sensors; 0 = neutral-control median | activity change, % at 7.5 µM | actives 0.4% (n = 300,000); in the data active = activity change below about -75%, passing the limit was not always enough; inconclusive = no clear call, values can overlap the other calls;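 also: luminescence divided by OD600 gain over 9 h not by final OD600 alone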
# Wee1 degr inh: human Wee1 degradation inhibition, primary screen; HeLa Luc-Wee1K328M stability, luciferase luminescence; 100% = proteasome inhibitor MG132 effect; reporter increase, % at 5 µM; actives 1.2% (n = 220,000);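 active = activation above the mean of all tested compounds plus 3 SD, set per screening run, cut at about 8.8% in these data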;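 also: cells exposed to compound for 20 h before luminescence read; 0% = DMSO alone and 100% = MG132 at 30 µM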
# Runt-SMMHC FRET: blocks binding of human RUNX1 Runt domain to CBFb-SMMHC | actives 0.74% (n = 220,000) | AID 1434 | Q01196+Q13951 | inhibition, % at 20 µM | Cerulean-Runt/Venus-CBFb-SMMHC FRET ratio 530/480, 1 h;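 active = mean inhibition across duplicate retests at 20 µM reaching about 50%, limit read from the data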;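 also: 0% = DMSO wells and 100% = wells with excess untagged CBFb-SMMHC; inhibitors lower the FRET ratio by blocking Runt binding to CBFb-SMMHC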
# JMH597 growth rt: retest: blocks Vibrio harveyi JMH597 growth; shares compounds with AI-2 QS modul; OD600 absorbance, 9 h; lacks LuxN and CqsS sensors; growth inhibition, % at 7.5 µM; actives 1% (n = 750); AID 2726;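 active = every replicate shows growth inhibition above 50%; inconclusive = at least half, but not all, replicates pass that cutoff; inactive = fewer than half of replicates pass it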
# BB721 lum counter: retest counter-screen: lowers luminescence of constitutive-QS Vibrio harveyi BB721; shares compounds with AI-2 QS modul; 9 h; inhibition, % at 7.5 µM; actives 95% (n = 750);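 active = inhibition above about 80% in every replicate, not just on average, limit read from the data; inconclusive = at least half of replicates past the limit, but not all; inactive = fewer than half of replicates past the limit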
# BB721 growth rt: retest Vibrio harveyi BB721 growth inhibition. actives 3% (n = 750). shares compounds with AI-2 QS modul. growth inhibition, % at 7.5 µM. OD600 absorbance, 9 h;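 active = every replicate shows growth inhibition above 50%; inconclusive = at least half but not all replicates above 50% inhibition; inactive = under half of replicates above 50% inhibition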
# JMH597 AI-2 mod: Vibrio harveyi AI-2 signaling luminescence modulation – JMH597 strain, confirmation | shares compounds with AI-2 QS modul | Vibrio harveyi JMH597 AI-2 quorum sensing luminescence, 9 h; luxN and CqsS knockout, AI-2 only | inhibition, % at 7.5 µM | actives 97% (n = 750) | AID 2736;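 active = every replicate shows more than 75% inhibition of signal versus neutral control wells; inconclusive = half to three quarters of replicates exceed 75% inhibition; inactive = fewer than half of replicates exceed 75% inhibition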
# Numbers without * were called inactive; ? = inconclusive; . = not tested or not shown.
SMILES,Runt-CBFb FRET,RanGTP-Imp inh,KLK7 zymogen act,AI-2 QS modul,Wee1 degr inh,Runt-SMMHC FRET,JMH597 growth rt,BB721 lum counter,BB721 growth rt,JMH597 AI-2 mod
Cc1cccc(NCc2nc(-c3ccccc3)no2)c1,2.9,10.6,-0.1,?,2.3,-3.6,11.9,96.3*,-10.7,97.7*
COc1ccc(C(CC(=O)c2ccc(O)cc2)S(=O)(=O)c2ccc(C)cc2)cc1 (configuration not stated),0.2,1.5,46.2*,-90.9*,2.8,-5.5,3.4,95.7*,-12.6,97.2*
O=C(Cn1cnc2c(nc3n2CCCCC3)c1=O)Nc1cccc(C(F)(F)F)c1,.,?,0.4,-86.4*,.,.,-9.0,94.7*,5.1,95.8*
CCc1ccc(CCC(=O)Nc2ccc(C)c(C)c2)o1,1.2,0.6,0.1,-87.0*,1.9,-7.3,3.9,93.2*,-27.9,95.8*
Cc1nc(C)c(C(=O)Nc2ccc(Oc3ccccc3)cc2)o1,-2.0,-2.7,-0.3,-82.8*,-0.5,-2.2,11.1,90.6*,-43.0,94.0*
CS(=O)(=O)N(CC(=O)NCCSCc1ccccc1)c1ccccc1F,.,-7.3,-0.3,12.7,.,.,.,.,.,.
Cc1ccc(/C=C/C(=O)Nc2cc(S(N)(=O)=O)ccc2O)cc1,35.1,5.2,0.8,19.4,-1.2,16.4,.,.,.,.
Cc1cccc2sc(NC(=O)Cn3c(C)csc3=O)nc12,.,.,0.7,.,.,.,.,.,.,.
CCOC(=O)Nc1ccc(Oc2ccccc2)cc1,-0.1,-3.4,-0.6,-94.9*,-0.6,-3.5,24.5,99.3*,25.7,99.4*
Cc1ccc(Cn2ncn(-c3ccccc3)c2=O)cc1,1.1,-0.4,0.7,?,0.1,4.1,4.1,94.8*,26.1,96.6*
Cc1ccc(CNc2oc(-c3ccco3)nc2C#N)cc1,-0.9,-1.8,1.0,-86.5*,1.4,-3.5,20.2,94.9*,7.0,97.6*
O=C(COC(=O)/C=C/c1ccc(F)cc1)NC1CCCC1,.,.,0.2,.,.,.,.,.,.,.
COc1ccccc1CCC[C@@H](CCS(=O)(=O)C(C)C)CC1CCCCC1,.,.,0.1,.,.,.,.,.,.,.
Cc1cc([N+](=O)[O-])nn1CCCC(=O)N1CCN(c2ccccc2)CC1,-2.3,-0.2,0.1,14.2,1.1,4.1,.,.,.,.
COc1ccc(OCCn2cnc(Cl)c2Cl)cc1,-1.2,2.5,-0.1,-1.9,-1.6,-1.3,.,.,.,.
CCN1CCc2c(sc(NC(=O)c3cc4ccccc4cc3OC)c2C(N)=O)C1,.,.,-238.1,9.1,.,.,.,.,.,.
COc1ccc(C(=O)Cn2nnc(-c3ccccc3F)n2)cc1,-3.6,1.4,-0.2,-86.0*,5.0,1.9,25.1,94.9*,-2.9,96.9*
COc1cccc(-c2coc3c(C)c4oc(=O)c(CCC(=O)O)c(C)c4cc23)c1,.,-0.8,-3.4,20.7,.,.,.,.,.,.
CCOC(=O)CCNC(=O)N1CCCC(C(=O)c2cccc(OC(C)C)c2)C1 (configuration not stated),.,-0.9,0.2,18.4,.,.,.,.,.,.
CCn1c(SCc2ccccc2)nnc1-c1ccc(S(=O)(=O)N2CCCCC2)cc1,-0.9,4.0,0.0,?,-1.2,-2.5,42.1,88.8*,59.2,94.4*

# Screens deposited in PubChem BioAssay by several laboratories.
